From ChEMBL document CHEMBL4699415, “Synthesis and anti-HBV activity of carbocyclic nucleoside hybrids with salient features of entecavir and aristeromycin” (RSC Med Chem, 2020) come the findings set out here.

Data set [1] can be described thus: Cytotoxicity against human HepG2.2.15.7 cells assessed as reduction in cell viability. Type of data set: cell-based. The procedure, abridged: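 HepG2.2.15.7 cells, 1 × 10^4 per well, seeded 24 h, then kept nine days with graded concentrations, medium with drug renewed every three days. Viability read by tetrazolium dye method. CC50 is the concentration reducing viable cells by 50%.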

The test system of another data set is Hepatitis B virus. The data set is described as follows: Antiviral activity against Hepatitis B virus infected in human HepG2.2.15.7 assessed as reduction in HBV DNA level incubated for 9 days media replaced every 3 days once with test compound by RT-PCR analysis. Type of data set: functional, organism-based. In outline:
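HepG2.2.15.7 cells, 1 × 10^4 per well, settled 24 h before exposure to a range of concentrations; drug-containing medium renewed every three days. At day nine, supernatant HBV DNA quantified by real-time PCR. IC50 is the concentration giving 50% inhibition of supernatant HBV DNA.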

As to `C=C1[C@@H](n2ccc3c(N)ncnc32)[C@H](O)[C@H](O)[C@@]1(C)CO`, the CC50 (in general, the concentration giving 50% cytotoxicity) in data set [1] is above 100 µM. Also, the 50% inhibitory concentration (IC50) (commonly the concentration that inhibits the measured activity by half) in the data set on Hepatitis B virus is above 100 µM.

In the case of `C#Cc1cn([C@@H]2C(=C)[C@](C)(CO)[C@@H](O)[C@H]2O)c2ncnc(N)c12`, the CC50 in data set [1] is above 100 µM. The IC50 with Hepatitis B virus turned out to be 6.3 µM.

For `C=C1[C@@H](n2cc(Br)c3c(N)ncnc32)[C@H](O)[C@H](O)[C@@]1(C)CO`, in data set [1], the CC50 is above 100 µM. Also, the IC50 in the data set on Hepatitis B virus is 8.3 µM.

Regarding `C=C1[C@@H](n2cc(Cl)c3c(N)ncnc32)[C@H](O)[C@H](O)[C@@]1(C)CO`, in data set [1], the CC50 was above 100 µM. Besides, the IC50 in the data set with Hepatitis B virus stood at 22.9 µM.

Regarding `C=Cc1cn([C@@H]2C(=C)[C@](C)(CO)[C@@H](O)[C@H]2O)c2ncnc(N)c12`, in data set [1], the CC50 was above 100 µM. The IC50 in the data set with Hepatitis B virus was above 100 µM.

With `Nc1ncnc2c1ncn2[C@@H]1C[C@H](CO)[C@@H](O)[C@H]1O` [ARISTEROMYCIN], in data set [1], the CC50 is above 3 µM. Further, the IC50 in the data set on Hepatitis B virus is above 3 µM.

As to `C=C1[C@@H](n2cc(F)c3c(N)ncnc32)[C@H](O)[C@H](O)[C@@]1(C)CO`, in data set [1], the CC50 is above 100 µM. Besides, the IC50 in the data set on Hepatitis B virus is above 100 µM.

`C=C1[C@@H](n2cc(I)c3c(N)ncnc32)[C@H](O)[C@H](O)[C@@]1(C)CO`: the CC50 in data set [1] amounted to 87.5 µM. The IC50 in the data set on Hepatitis B virus turned out to be 3.4 µM.

As to `C=C1[C@H](CO)[C@@H](O)C[C@@H]1n1cnc2c(=O)[nH]c(N)nc21` [ENTECAVIR], the CC50 in data set [1] was above 0.1 µM. Further, the IC50 with Hepatitis B virus came out at 0.00018 µM.
